Measured values from ChEMBL document CHEMBL3352255, “Tailor-made fluorescent trilobolide to study its biological relevance” (J Med Chem, 2014).
Calls of active or inactive are those of the source. The calls are words filed in the database; no cut-off is given here.

What was measured:
[1] = test system: HT-29; experiment: Cytotoxicity against human HT-29 cells after 48 hrs by WST-1 assay; assay type: functional, cell-based; conditions: HT-29, 48 h
How it was run: (§1)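 Dark cytotoxicity (no light exposure) by WST-1 tetrazolium-to-formazan conversion reflecting metabolic activity; compounds tested at concentrations up to 50 μM for 24, 48 or 72 h; IC50 taken as concentration giving 50% inhibition of cell viability.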

[2] = Cellular uptake in Endoplasmic reticulum of human HeLa cells at 1 uM after 1 hr by fluorescence microscopy; assay type: ADME, cell-based
How it was run: (§2)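 Live-cell fluorescence microscopy of cells exposed to Bodipy-labelled conjugates at 1 μM for 1 h. ER was co-stained with ER-Tracker Blue-White DPX (100 nM, 20 min) to check colocalisation. A Bodipy dye-only stain served as control.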

[3] = test system: U2OS; experiment: Cytotoxicity against human U2OS cells after 72 hrs by WST-1 assay; assay type: functional, cell-based; how it was run: as §1
[4] = test system: PC-3; experiment: Induction of LPS-induced NO production in human PC3 cells at 40 uM after 24 hrs using DAR-2 probe by fluorescence assay; assay type: functional, cell-based
How it was run: (§3)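 NO in living cells (PC-3, LNCaP, MCF-7, U-2 OS) was imaged by fluorescence microscopy with the NO-specific red-emitting probe DAR-2 after compound stimulation.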

[5] = test system: HT-29; experiment: Cytotoxicity against human HT-29 cells after 24 hrs by WST-1 assay; assay type: functional, cell-based; conditions: HT-29, 24 h; how it was run: as §1
[6] = test system: HT-29; experiment: Cytotoxicity against human HT-29 cells after 72 hrs by WST-1 assay; assay type: functional, cell-based; conditions: HT-29, 72 h; how it was run: as §1
[7] = test system: U2OS; experiment: Cytotoxicity against human U2OS cells after 24 hrs by WST-1 assay; assay type: functional, cell-based; how it was run: as §1
[8] = Cellular uptake in Endoplasmic reticulum of human PC3 cells at 1 uM after 1 hr by fluorescence microscopy; assay type: ADME, cell-based; conditions: pc-3, 1 h; how it was run: as §2
[9] = test system: LNCaP; experiment: Cytotoxicity against human LNCAP cells after 24 hrs by WST-1 assay; assay type: functional, cell-based; how it was run: as §1
[10] = test system: C2C12; experiment: Cytotoxicity against mouse C2C12 cells after 72 hrs by WST-1 assay; assay type: functional, cell-based; conditions: C2C12, 72 h; how it was run: as §1
[11] = test system: LNCaP; experiment: Induction of LPS-induced NO production in human LNCAP cells at 40 uM after 24 hrs using DAR-2 probe by fluorescence assay; assay type: functional, cell-based; how it was run: as §3
[12] = test system: MCF7; experiment: Cytotoxicity against human MCF7 cells after 48 hrs by WST-1 assay; assay type: functional, cell-based; conditions: MCF7, 48 h; how it was run: as §1
[13] = test system: U2OS; experiment: Cytotoxicity against human U2OS cells after 48 hrs by WST-1 assay; assay type: functional, cell-based; how it was run: as §1
[14] = test system: LNCaP; experiment: Cytotoxicity against human LNCAP cells after 72 hrs by WST-1 assay; assay type: functional, cell-based; how it was run: as §1
[15] = Cytotoxicity against human PC3 cells after 72 hrs by WST-1 assay; assay type: functional, cell-based; conditions: PC-3, 72 h; how it was run: as §1
[16] = Cytotoxicity against human PC3 cells after 48 hrs by WST-1 assay; assay type: functional, cell-based; conditions: PC-3, 48 h; how it was run: as §1
[17] = Cytotoxicity against human MIAPaCa2 cells after 24 hrs by WST-1 assay; assay type: functional, cell-based; conditions: MIA PaCa-2, 24 h; how it was run: as §1
[18] = Cellular uptake in Endoplasmic reticulum of human LNCAP cells at 1 uM after 1 hr by fluorescence microscopy; assay type: ADME, cell-based; how it was run: as §2
[19] = test system: LNCaP; experiment: Cytotoxicity against human LNCAP cells after 48 hrs by WST-1 assay; assay type: functional, cell-based; how it was run: as §1
[20] = Cytotoxicity against rat peritoneal cells assessed as reduction in cell viability at 10 uM after 24 hrs by WST-1 assay; assay type: cell-based
[21] = test system: MCF7; experiment: Induction of LPS-induced NO production in human MCF7 cells at 40 uM after 24 hrs using DAR-2 probe by fluorescence assay; assay type: functional, cell-based; how it was run: as §3
[22] = Cytotoxicity against human MIAPaCa2 cells after 72 hrs by WST-1 assay; assay type: functional, cell-based; conditions: MIA PaCa-2, 72 h; how it was run: as §1
[23] = test system: C2C12; experiment: Cytotoxicity against mouse C2C12 cells after 48 hrs by WST-1 assay; assay type: functional, cell-based; conditions: C2C12, 48 h; how it was run: as §1
[24] = Cytotoxicity against human PC3 cells after 24 hrs by WST-1 assay; assay type: functional, cell-based; conditions: PC-3, 24 h; how it was run: as §1
[25] = Cellular uptake in Endoplasmic reticulum of human U2OS cells at 1 uM after 1 hr by fluorescence microscopy; assay type: ADME, cell-based; how it was run: as §2
[26] = Cytotoxicity against human MIAPaCa2 cells after 48 hrs by WST-1 assay; assay type: functional, cell-based; conditions: MIA PaCa-2, 48 h; how it was run: as §1
[27] = test system: MCF7; experiment: Cytotoxicity against human MCF7 cells after 72 hrs by WST-1 assay; assay type: functional, cell-based; conditions: MCF7, 72 h; how it was run: as §1
[28] = test system: MCF7; experiment: Cytotoxicity against human MCF7 cells after 24 hrs by WST-1 assay; assay type: functional, cell-based; conditions: MCF7, 24 h; how it was run: as §1
[29] = test system: C2C12; experiment: Cytotoxicity against mouse C2C12 cells after 24 hrs by WST-1 assay; assay type: functional, cell-based; conditions: C2C12, 24 h; how it was run: as §1
[30] = test system: U2OS; experiment: Induction of LPS-induced NO production in human U2OS cells at 40 uM after 24 hrs using DAR-2 probe by fluorescence assay; assay type: functional, cell-based; how it was run: as §3

C/C=C(/C)C(=O)O[C@@H]1C[C@H]2C(=C1C)[C@@H]1OC(=O)[C@@](C)(O)[C@@]1(O)[C@@H](OC(=O)[C@@H](C)CC)C[C@]2(C)OC(C)=O
IC50 [1]: 9800 nM
Drug uptake [2]: Active
IC50 [3]: 700 nM
Activity [4]: Active
IC50 [5]: 41400 nM
IC50 [6]: 9500 nM
IC50 [7]: 12500 nM
Drug uptake [8]: Active
IC50 [9]: 3400 nM
IC50 [10]: 300 nM
Activity [11]: Active
IC50 [12]: 2500 nM
IC50 [13]: 200 nM
IC50 [14]: 400 nM
IC50 [15]: 500 nM
IC50 [16]: 1300 nM
IC50 [17]: 17400 nM
Drug uptake [18]: Active
IC50 [19]: 500 nM
Activity [20]: 65%
Activity [21]: Active
IC50 [22]: 1500 nM
IC50 [23]: 1000 nM
IC50 [24]: 9600 nM
Drug uptake [25]: Active
IC50 [26]: 6000 nM
IC50 [27]: 2100 nM
IC50 [28]: 200 nM
IC50 [29]: 4000 nM
Activity [30]: Active
